Consider seven compounds from publication PMC4132844 (Nature communications, 2014).

The term IC50 denotes the concentration that inhibits the measured activity by half.

The first series deals with HepaRG cells in 2D culture.
Experiment: not given
Conditions: read-out: IC50, HepaRG cells in 2D culture; cited from earlier work.
With `CC(=O)Nc1ccc(O)cc1` [Acetaminophen, acetaminophen], the IC50 was 26300 µM.

The next series concerns CYP2D6 (expressed drug-metabolizing enzyme). The experiment in a line: TeamChip metabolism-induced toxicity assay, CYP2D6. Format: cell-based. Conditions: human.
In the case of `Cc1c(C)c2c(c(C)c1O)CCC(C)(COc1ccc(CC3SC(=O)NC3=O)cc1)O2` (centres unmarked) [Troglitazone, troglitazone], the IC50 at 48 h stood at 77 ± 4.2 µM.

`CN1CCN(CCCN2c3ccccc3Sc3ccc(C(F)(F)F)cc32)CC1` [Trifluoperazine, trifluoperazine] had an IC50 at 48 h of 69 ± 9.3 µM.

On to `CC(C)C(=O)Nc1ccc([N+](=O)[O-])c(C(F)(F)F)c1` [Flutamide, flutamide], for which the half-inhibitory concentration (IC50) at 48 h is 27 ± 5.1 µM.

With `CC(=O)Nc1ccc(O)cc1` [Acetaminophen, acetaminophen], the midpoint of inhibition, the IC50 at 48 h, lay at 1100 ± 71 µM.

`Nc1c(CC(=O)O)cccc1C(=O)c1ccc(Br)cc1` [Bromfenac, bromfenac] registered an IC50 at 48 h of 170 ± 39 µM.

A further series concerns P450 Mix: CYP2C9, CYP2D6, CYP3A4, CYP1A2, CYP2E1 (expressed). The experiment in a line: TeamChip metabolism-induced toxicity assay, P450 Mix. Format: cell-based. Conditions: human.
On to `Cc1c(C)c2c(c(C)c1O)CCC(C)(COc1ccc(CC3SC(=O)NC3=O)cc1)O2` (centres unmarked) [Troglitazone, troglitazone], for which inhibition was half-maximal at 51 ± 4.3 µM (IC50 at 48 h).

Take `CN1CCN(CCCN2c3ccccc3Sc3ccc(C(F)(F)F)cc32)CC1` [Trifluoperazine, trifluoperazine]: the 50% inhibitory concentration (IC50) at 48 h was 53 ± 13 µM.

The compound `CC(C)C(=O)Nc1ccc([N+](=O)[O-])c(C(F)(F)F)c1` [Flutamide, flutamide] yielded an IC50 at 48 h of 18 ± 4.1 µM.

On to `CC(=O)Nc1ccc(O)cc1` [Acetaminophen, acetaminophen], for which the IC50 at 48 h worked out at 240 ± 74 µM.

Regarding `Nc1c(CC(=O)O)cccc1C(=O)c1ccc(Br)cc1` [Bromfenac, bromfenac], the midpoint of inhibition, the IC50 at 48 h, lay at 220 ± 24 µM.

A further series has as its system UGT1A4 (expressed metabolising enzyme). The experiment in a line: TeamChip metabolism-induced toxicity assay, UGT1A4. It is filed as cell-based. Conditions: human, IC50, UGT1A4, Ad-UGT1A4 15 MOI; compound 48 h; n = 4.
Compound `Cc1c(C)c2c(c(C)c1O)CCC(C)(COc1ccc(CC3SC(=O)NC3=O)cc1)O2` (centres unmarked) [Troglitazone, troglitazone] displayed an IC50 at 48 h of 150 ± 11 µM.

The compound `CN1CCN(CCCN2c3ccccc3Sc3ccc(C(F)(F)F)cc32)CC1` [Trifluoperazine, trifluoperazine] registered a 50% inhibitory concentration (IC50) at 48 h of 100 ± 12 µM.

Compound `CC(C)C(=O)Nc1ccc([N+](=O)[O-])c(C(F)(F)F)c1` [Flutamide, flutamide] gave an IC50 at 48 h of 38 ± 1.8 µM.

On to `CC(=O)Nc1ccc(O)cc1` [Acetaminophen, acetaminophen], for which the IC50 at 48 h turned out to be 2100 ± 52 µM.

In turn, `Nc1c(CC(=O)O)cccc1C(=O)c1ccc(Br)cc1` [Bromfenac, bromfenac] showed an IC50 at 48 h of 210 ± 14 µM.

The next series deals with All Mix: CYP2C9, CYP2D6, CYP3A4, CYP1A2, CYP2E1, UGT1A4 (expressed). Kind of series: TeamChip metabolism-induced toxicity assay, All Mix. It is filed as cell-based. Conditions: human.
`Cc1c(C)c2c(c(C)c1O)CCC(C)(COc1ccc(CC3SC(=O)NC3=O)cc1)O2` (centres unmarked) [Troglitazone, troglitazone] yielded a half-maximal inhibitory concentration (IC50) at 48 h of 62 ± 2.9 µM.

Compound `CN1CCN(CCCN2c3ccccc3Sc3ccc(C(F)(F)F)cc32)CC1` [Trifluoperazine, trifluoperazine] gave a 50% inhibitory concentration (IC50) at 48 h of 110 ± 10 µM.

Compound `CC(C)C(=O)Nc1ccc([N+](=O)[O-])c(C(F)(F)F)c1` [Flutamide, flutamide] registered a half-maximal inhibitory concentration (IC50) at 48 h of 17 ± 1.1 µM.

Consider `CC(=O)Nc1ccc(O)cc1` [Acetaminophen, acetaminophen], for which inhibition was half-maximal at 640 ± 100 µM (IC50 at 48 h).

As for `Nc1c(CC(=O)O)cccc1C(=O)c1ccc(Br)cc1` [Bromfenac, bromfenac], the 50% inhibitory concentration (IC50) at 48 h is […].

For the next series, the system named is THLE-2 cells (no enzyme, Ad-Null). The experiment in a line: TeamChip metabolism-induced toxicity assay, no enzyme control. Conditions: Homo sapiens, 48 h, read-out: IC50, No enzyme. Format: cell-based.
With `Cc1c(C)c2c(c(C)c1O)CCC(C)(COc1ccc(CC3SC(=O)NC3=O)cc1)O2` (centres unmarked) [Troglitazone, troglitazone], the IC50 stood at 110 ± 15 µM.

`CN1CCN(CCCN2c3ccccc3Sc3ccc(C(F)(F)F)cc32)CC1` [Trifluoperazine, trifluoperazine]: the IC50 worked out at 75 ± 11 µM.

As to `CC(C)C(=O)Nc1ccc([N+](=O)[O-])c(C(F)(F)F)c1` [Flutamide, flutamide], the IC50 worked out at 45 ± 1.6 µM.

For the compound `CC(=O)Nc1ccc(O)cc1` [Acetaminophen, acetaminophen], the half-maximal inhibitory concentration (IC50) came to 1500 ± 63 µM.

With `Nc1c(CC(=O)O)cccc1C(=O)c1ccc(Br)cc1` [Bromfenac, bromfenac], the IC50 is 210 ± 17 µM.

The series is the same for the next values; noted with them: Homo sapiens, THLE-2, 48 h, read-out: IC50, No enzyme.
For `Cc1c(C)c2c(c(C)c1O)CCC(C)(COc1ccc(CC3SC(=O)NC3=O)cc1)O2` (centres unmarked) [Troglitazone, troglitazone], the IC50 is 92 ± 6.4 µM.

`CN1CCN(CCCN2c3ccccc3Sc3ccc(C(F)(F)F)cc32)CC1` [Trifluoperazine, trifluoperazine]: the IC50 is 80 ± 9.4 µM.

As to `CC(C)C(=O)Nc1ccc([N+](=O)[O-])c(C(F)(F)F)c1` [Flutamide, flutamide], the IC50 was determined as 37 ± 9.7 µM.

Consider `CC(=O)Nc1ccc(O)cc1` [Acetaminophen, acetaminophen], for which the IC50 worked out at 1400 ± 250 µM.

With `Nc1c(CC(=O)O)cccc1C(=O)c1ccc(Br)cc1` [Bromfenac, bromfenac], the 50% inhibitory concentration (IC50) is 190 ± 12 µM.

For the next series, the system named is HepaRG cells in 3D culture.
Experiment: not given
Conditions: read-out: IC50, HepaRG cells in 3D culture; cited from earlier work.
Take `CC(=O)Nc1ccc(O)cc1` [Acetaminophen, acetaminophen]: the IC50 is 2700 µM.

Another series deals with CYP1A2 (expressed drug-metabolizing enzyme). The experiment in a line: TeamChip metabolism-induced toxicity assay, CYP1A2. It is filed as cell-based. Conditions: human.
`Cc1c(C)c2c(c(C)c1O)CCC(C)(COc1ccc(CC3SC(=O)NC3=O)cc1)O2` (centres unmarked) [Troglitazone, troglitazone] had an IC50 at 48 h of 39 ± 6.6 µM.

Compound `CN1CCN(CCCN2c3ccccc3Sc3ccc(C(F)(F)F)cc32)CC1` [Trifluoperazine, trifluoperazine] gave an IC50 at 48 h of 120 ± 5.1 µM.

On to `CC(C)C(=O)Nc1ccc([N+](=O)[O-])c(C(F)(F)F)c1` [Flutamide, flutamide], for which the concentration for half-maximal inhibition (IC50) at 48 h worked out at 18 ± 0.5 µM.

In turn, `CC(=O)Nc1ccc(O)cc1` [Acetaminophen, acetaminophen] returned a half-maximal inhibitory concentration (IC50) at 48 h of 820 ± 21 µM.

In turn, `Nc1c(CC(=O)O)cccc1C(=O)c1ccc(Br)cc1` [Bromfenac, bromfenac] returned a half-inhibitory concentration (IC50) at 48 h of 190 ± 37 µM.

For a further series, the system named is THLE-2 cells. The experiment in a line: Apoptosis assay. Conditions: THLE-2 cells on the TeamChip. It is filed as cell-based, human.
In the case of `COc1cccc2c1C(=O)c1c(O)c3c(c(O)c1C2=O)C[C@@](O)(C(=O)CO)C[C@@H]3O[C@H]1C[C@H](N)[C@H](O)[C@H](C)O1` [Doxorubicin, doxorubicin], the “number of apoptotic cells” value is on record as “increased the number of apoptotic cells in a dose-dependent manner”.

The next series relates to CYP3A4 (expressed drug-metabolizing enzyme). Kind of series: TeamChip metabolism-induced toxicity assay, CYP3A4. Format: cell-based. Conditions: human, IC50, CYP3A4, Ad-CYP3A4 15 MOI; compound 48 h; n = 4.
Consider `Cc1c(C)c2c(c(C)c1O)CCC(C)(COc1ccc(CC3SC(=O)NC3=O)cc1)O2` (centres unmarked) [Troglitazone, troglitazone], for which the half-maximal inhibitory concentration (IC50) at 48 h was found to be […].

In turn, `CN1CCN(CCCN2c3ccccc3Sc3ccc(C(F)(F)F)cc32)CC1` [Trifluoperazine, trifluoperazine] yielded an IC50 at 48 h of 110 ± 7.3 µM.

As for `CC(C)C(=O)Nc1ccc([N+](=O)[O-])c(C(F)(F)F)c1` [Flutamide, flutamide], half-maximal inhibition (IC50 at 48 h) was put at […].

In turn, `CC(=O)Nc1ccc(O)cc1` [Acetaminophen, acetaminophen] showed an IC50 at 48 h of […].

Consider `Nc1c(CC(=O)O)cccc1C(=O)c1ccc(Br)cc1` [Bromfenac, bromfenac], for which the IC50 at 48 h was […].

The subject of a further series is CYP2E1 (expressed drug-metabolizing enzyme). The experiment in a line: TeamChip metabolism-induced toxicity assay, CYP2E1. Format: cell-based. Conditions: human. The method in brief:
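THLE-2 cells in Matrigel spotted onto micropillars at 4°C, held 18 h at 37°C, transduced 1 d with recombinant adenovirus carrying the enzyme gene (Ad-Null as no-enzyme control). Then exposed 2 d to test compound in BEGM. Washed twice in DPBS, Live/Dead stained 1 h in the dark, chip scanned.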
`CC(=O)Nc1ccc(O)cc1` [Acetaminophen, acetaminophen] returned an IC50 at 2 d of 180 µM.

The next series deals with THLE-2 cells. Kind of series: Intracellular GSH assay on the TeamChip. Format: cell-based, human. Conditions: exposed to 5 μM ketoconazole, at varying concentrations of acetaminophen. The method in brief: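 THLE-2 cells in Matrigel spots on a micropillar chip, transduced with 15 MOI Ad-CYP3A4 or Ad-Null (control) for 1 d. Then exposed for 48 h to varying test compound with 5 μM CYP3A4 inhibitor. Washed twice in DPBS, stained 20 min in the dark with thiol green dye (intracellular GSH kit), chip scanned, GSH quantified; n = 3.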
Take `CC(=O)N1CCN(c2ccc(OCC3COC(Cn4ccnc4)(c4ccc(Cl)cc4Cl)O3)cc2)CC1` (centres unmarked) [ketoconazole]: the “intracellular GSH concentrations in CYP3A4-expressing THLE-2 cells” value is “unchanged”.

In the next series the test system is CYP2C9 (expressed drug-metabolizing enzyme). The experiment in a line: TeamChip metabolism-induced toxicity assay, CYP2C9. Format: cell-based. Conditions: human.
Turning to `Cc1c(C)c2c(c(C)c1O)CCC(C)(COc1ccc(CC3SC(=O)NC3=O)cc1)O2` (centres unmarked) [Troglitazone, troglitazone], the IC50 at 48 h is 50 ± 4.9 µM.

For the compound `CN1CCN(CCCN2c3ccccc3Sc3ccc(C(F)(F)F)cc32)CC1` [Trifluoperazine, trifluoperazine], the IC50 at 48 h was determined as 75 ± 12 µM.

Compound `CC(C)C(=O)Nc1ccc([N+](=O)[O-])c(C(F)(F)F)c1` [Flutamide, flutamide] showed an IC50 at 48 h of 25 ± 4.8 µM.

On to `CC(=O)Nc1ccc(O)cc1` [Acetaminophen, acetaminophen], for which 930 ± 41 µM corresponded to half-maximal inhibition (IC50 at 48 h).

Regarding `Nc1c(CC(=O)O)cccc1C(=O)c1ccc(Br)cc1` [Bromfenac, bromfenac], the IC50 at 48 h came out at 120 ± 6 µM.
